What is called EC50 is the concentration needed to bring the measured effect to its halfway point. A word on the Ki: it is the dissociation constant of the complex between target and ligand, obtained from inhibition or displacement. In general, Km refers to the concentration of substrate that gives half-maximal velocity.

We go through 37 molecules from PMC4857052 (Molecular pharmacology, 2012).

Entries after “also recorded” stand apart in the source; their conditions may differ.

For data set [1], the system named is T. b. brucei bloodstream forms strain 427 WT. Description: Alamar blue drug sensitivity assay, wild-type. It is filed as cell-based, Trypanosoma brucei brucei. The following applies: for EC50: Trypanosoma brucei, read-out: EC50, WT, Mean, Alamar blue assay, wild-type sensitive control strain; for effect on bloodstream trypanosomes (in words): Alamar blue viability assay. The procedure, abridged:
(§1)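 Bloodstream-form T. b. brucei s427 grown in HMI-9 with 10% FBS at 37°C under 5% CO2. Resistant lines were made by months of stepwise-increasing exposure to the analog, then cloned by limiting dilution. Viability was read by resazurin (Alamar blue) reduction. Thymidine rescue was tested by adding 100 μM thymidine.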
(Resazurin is reduced to fluorescent resorufin, in cell work by metabolically active cells.)

Data set [2] has as its system 5F-2′dURes T. b. brucei. Description: Alamar blue drug sensitivity assay, 5F-2′dURes. The format is cell-based, Trypanosoma brucei brucei. The following applies: for EC50: Trypanosoma brucei, read-out: EC50, 5F-2′dURes, Mean; for RF, 5F-2′dURes: resistance factor: IC50(resistant clone)/IC50(WT). A digest of the protocol: as §1
Data set [3] deals with 5FOARes T. b. brucei. Description: Alamar blue drug sensitivity assay, 5FOARes. It is filed as cell-based, Trypanosoma brucei brucei. The following applies: for EC50: Trypanosoma brucei, read-out: EC50, 5FOARes, Mean; for RF, 5FOARes: resistance factor: IC50(resistant clone)/IC50(WT). A digest of the protocol:
as §1

Data set [4] has as its system 5FURes T. b. brucei. Description: Alamar blue drug sensitivity assay, 5FURes. The format is cell-based, Trypanosoma brucei brucei. The following applies: for EC50: Trypanosoma brucei, read-out: EC50, 5FURes, Mean; for RF, 5FURes: resistance factor: IC50(resistant clone)/IC50(WT). A digest of the protocol: as §1
Data set [5] deals with TbU1. The following applies: procyclic forms (PCF), NE = no effect on uptake at concentration indicated, ref De Koning and Jarvis (1998), Papageorgiou et al. (2005), Gudin et al. (2006), cited from earlier work; for Ki: read-out: Ki, U1.
For data set [6], the system named is T. b. brucei bloodstream forms. The data set can be described thus: Uptake of other radiolabeled pyrimidines by wild-type bloodstream forms. It is filed as cell-based, Trypanosoma brucei brucei. The following applies: over 15 min; 2.5 μM [3H]-2′-deoxycytidine, 0.25 μM [3H]-cytosine, 1 μM [3H]-thymine.
The target in data set [7] is TbU3 uracil transporter. Description: [3H]-uracil transport in bloodstream forms. It is filed as cell-based, Trypanosoma brucei brucei.
The subject of data set [8] is s427WT T. b. brucei bloodstream forms. The data set can be described thus: Kinetic parameters of pyrimidine transport in wild-type bloodstream forms. The format is cell-based, Trypanosoma brucei brucei. The following applies: [3H]-permeant; strain s427WT. The procedure, abridged: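 Log-phase cells were washed into HEPES/bicarbonate glucose buffer (pH 7.3) at 1 × 10^8/ml and mixed with an equal volume of [3H]-permeant, with or without unlabeled competitor, at ambient temperature. Uptake was stopped with ice-cold buffer containing saturating unlabeled permeant, then cells were spun through oil. Counts were corrected for nonspecific binding and Km, Vmax and Ki obtained by curve fitting. Runs were in triplicate. Thymidine: 10 μM label, 15 min. Orotic acid: 10 min.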

Data set [9] concerns TbU3. The data set can be described thus: [3H]-2′deoxyuridine transport in bloodstream forms. The format is cell-based, Trypanosoma brucei brucei.
The test system of data set [10] is 5-FURes T. b. brucei. The data set can be described thus: Pyrimidine transport in 5-FURes bloodstream forms. It is filed as cell-based, Trypanosoma brucei brucei.
The subject of data set [11] is TbT1 (P1-type nucleoside transporter). Description: [3H]-thymidine transport in bloodstream forms. The format is cell-based, Trypanosoma brucei brucei. The following applies: bloodstream forms.

In the case of `O=c1[nH]c(=O)n([C@H]2C[C@H](O)[C@@H](CO)O2)cc1Cl` [5Cl-2’-dUrd, 5-chloro-2′-deoxyuridine], the EC50 in data set [1] stood at 54 µM. Besides, in data set [2], the EC50 was found to be 22 µM and the “RF, 5F-2′dURes” value stood at 0.4. Besides, in data set [3], the EC50 was 91 µM and the “RF, 5FOARes” value is given as 1.7. In [4] (5-FURes), the “fold more sensitive than wild-type” value is listed as 15 fold. Besides, in [4], the EC50 is 3.7 µM and the “RF, 5FURes” value came out at 0.07.

For the molecule `O=c1cc[nH]c(=S)[nH]1` [2-Thiouracil], the Ki in data set [5] is 640 ± 110 µM.

`N=C(N)c1ccc(OCCCCCOc2ccc(C(=N)N)cc2)cc1` [Pentamidine]: in data set [1], the EC50 was found to be 0.0078 µM. Also, in [2], the EC50 is 0.0079 µM and the “RF, 5F-2′dURes” value amounted to 1.0. In [3], the EC50 was 0.017 µM and the “RF, 5FOARes” value was 2.2. For the same molecule, in data set [4], the EC50 was 0.0073 µM and the “RF, 5FURes” value was 0.94.

Consider `Nc1nc2c(ncn2[C@@H]2O[C@H](CO)[C@@H](O)[C@H]2O)c(=O)[nH]1` [Guanosine], for which the “Ki, U1” value in [5] is on record as “NE, 1000”.

With `O=c1ccnc[nH]1` [4(3H)Pyrimidone], the Ki in data set [5] was 1670 ± 180 µM.

On to `Nc1nc(=O)n([C@H]2C[C@H](O)[C@@H](CO)O2)cc1F` [5Fl-2’-Ctd, 5-fluoro-2′-deoxycytidine], for which the EC50 in [1] was found to be 49.4 µM. In data set [1] (wild-type), the “reduction of sensitivity by addition of 100 μM thymidine” value came out at 78 fold. In addition, in [2], the EC50 was > 5000 µM and the “RF, 5F-2′dURes” value is >100. Also, in [3], the EC50 was 126 µM and the “RF, 5FOARes” value was 2.6. In data set [4], the EC50 is 55 µM and the “RF, 5FURes” value is 1.1.

Take `Nc1ccn([C@H]2C[C@H](O)[C@@H](CO)O2)c(=O)n1` [2′-deoxycytidine]: in data set [6], the “accumulation of radiolabeled permeant (in words)” value is “just detectable accumulation”.

Take `O=C(O)c1[nH]c(=O)[nH]c(=O)c1F` [5-Fluoroorotic acid, 5-fluoroorotic acid]: the EC50 came out at 14.1 µM in data set [1], 13.3 µM in data set [2], 1180 µM in data set [3] and 98 µM in data set [4]. Also, the “RF, 5F-2′dURes” value in data set [2] is listed as 0.94. Also, the “RF, 5FOARes” value in data set [3] stood at 83. In addition, in data set [4], the “RF, 5FURes” value was 6.9.

With `Nc1ncnc2c1ncn2[C@@H]1O[C@H](CO)[C@@H](O)[C@H]1O` [Adenosine], the “Ki, U1” value in data set [5] is “NE, 1000”.

With `O=c1[nH]cnc2nc[nH]c12` [Hypoxanthine], the “Ki, U1” value in [5] is “NE, 1000”. Moreover, the “Ki, U3” value in data set [7] is “NE, 1000”.

In the case of `O=c1ccn([C@H]2CC[C@@H](CO)O2)c(=O)[nH]1` [2’,3′-dideoxyuridine, 2′,3′-dideoxyuridine], the “effect on bloodstream trypanosomes (in words)” value in [1] is “no effect up to at least 1 mM”.

As to `Cc1cc(=O)[nH]c(=O)[nH]1` [6-Methyluracil], in [5], the Ki is > 2500 µM.

As for `O=c1ccn([C@H]2C[C@H](O)[C@@H](CO)O2)c(=O)[nH]1` [2’Deoxyuridine, 2′-deoxyuridine], the Km in [8] came to 810 ± 310 µM; in data set [7] (read-out: Km, U3, bloodstream forms (BSF), Km of the permeant itself), 810 ± 130 µM. In addition, in data set [8], the Vmax is recorded as 1.3 ± 0.7 pmol (10^7 cells)^−1s^−1. For the same molecule, the “rate of [3H]-2′deoxyuridine uptake” value in data set [9] (0.5 μM [3H]-2′deoxyuridine) is on record as 0.00045 pmol (10^7 cells)^−1s^−1. In addition, the “rate of [3H]-2′deoxyuridine transport” value in [9] (5 μM [3H]-2′deoxyuridine, linear over 4 min) is recorded as 0.0051 ± 0.0003 pmol/10^7 cells/s. In addition, in [9] (5 μM label, 2.5 mM unlabeled), the “inhibition of [3H]-2′deoxyuridine transport by unlabeled 2′-deoxyuridine” value turned out to be 76%.

As for `O=c1nccc[nH]1` [2-Pyrimidone], the Ki in data set [5] was 5400 ± 1300 µM.

As for `O=C1CCNC(=O)N1` [5,6-Dihydrouracil], the Ki in [5] was 830 ± 200 µM.

On to `O=c1[nH]ccc(=S)[nH]1` [4-Thiouracil], for which the Ki in data set [5] was 22 ± 7 µM.

On to `Nc1nc(=O)n([C@@H]2O[C@H](CO)[C@@H](O)[C@H]2O)cc1F` [5-fluorocytidine], for which the “effect on bloodstream trypanosomes (in words)” value in [1] was “no effect up to at least 1 mM”.

Consider `O=c1ccn([C@@H]2O[C@H](CO)[C@@H](O)[C@H]2O)c(=S)[nH]1` [2-thiouridine], for which the “effect on bloodstream trypanosomes (in words)” value in [1] is recorded as “no effect up to at least 1 mM”.

Take `Cn1ccc(=O)[nH]c1=O` [1-Methyluracil]: in data set [5], the “Ki, U1” value is “NE, 10000”.

For `Nc1cc[nH]c(=O)n1` [Cytosine], in data set [6], the “accumulation of radiolabeled permeant (in words)” value is recorded as “did not detectably accumulate”. The “Ki, U1” value in data set [5] was “NE, 1000”.

Consider `Nc1ncnc2[nH]cnc12` [Adenine], for which the “Ki, U1” value in data set [5] was “NE, 1000”.

`Nc1nc2nc[nH]c2c(=O)[nH]1` [Guanine]: the Ki in data set [5] was > 25 µM.

As to `O=c1ccn([C@@H]2O[C@H](CO)C[C@H]2O)c(=O)[nH]1` [3′-deoxyuridine], the “effect on bloodstream trypanosomes (in words)” value in data set [1] is listed as “no effect up to at least 1 mM”.

Turning to `O=c1[nH]cc(Cl)c(=O)[nH]1` [5-Chlorouracil], the Ki in data set [5] was 900 ± 140 µM.

Turning to `C[C@H]1O[C@@H](n2ccc(=O)[nH]c2=O)[C@H](O)[C@@H]1O` [5′-deoxyuridine], the “effect on bloodstream trypanosomes (in words)” value in data set [1] is “no effect up to at least 1 mM”.

As to `O=c1cn[nH]c(=O)[nH]1` [6-Azauracil], in data set [1], the EC50 amounted to 958 µM. In [2], the EC50 stood at 1100 µM and the “RF, 5F-2′dURes” value amounted to 1.2. In [3], the EC50 came to 1390 µM and the “RF, 5FOARes” value is 1.4. In data set [4], the EC50 was found to be 157 µM and the “RF, 5FURes” value is on record as 0.16. The Ki in data set [5] was ~1000 µM.

As to `C[C@H]1O[C@@H](n2cc(F)c(=O)[nH]c2=O)[C@H](O)[C@@H]1O` [5-fluoro-5′deoxyuridine], the “effect on bloodstream trypanosomes (in words)” value in data set [1] was “no effect up to at least 1 mM”.

In the case of `O=c1[nH]c(=S)ccn1[C@@H]1O[C@H](CO)[C@@H](O)[C@H]1O` [4-thiouridine], in data set [1], the “effect on bloodstream trypanosomes (in words)” value was “no effect up to at least 1 mM”.

As to `O=c1[nH]cc([N+](=O)[O-])c(=O)[nH]1` [5-Nitrouracil], the “Ki, U1” value in data set [5] is listed as “NE, 1000”.

Consider `O=C1C=CNC(=O)C1` [3-Deazauracil], for which, in data set [5], the Ki is > 2500 µM.

For `Cn1c(=O)cc[nH]c1=O` [3-Methyluracil], the Ki in [5] is 1620 ± 350 µM.

As for `Cc1cn([C@H]2CC[C@@H](CO)O2)c(=O)[nH]c1=O` [3′-deoxythymidine], in data set [1], the “effect on bloodstream trypanosomes (in words)” value is “no effect up to at least 1 mM”.

As to `O=c1[nH]c(=O)c2[nH]c(=O)[nH]c2[nH]1` [Uric acid], the “Ki, U1” value in data set [5] is given as “NE, 1000”.

For the molecule `O=c1[nH]c(=O)n([C@@H]2O[C@H](CO)[C@@H](O)[C@H]2O)cc1F` [5-fluorouridine], the “effect on bloodstream trypanosomes (in words)” value in data set [1] is “no effect up to at least 1 mM; also recorded: no effect on trypanosome growth”.

For `O=c1[nH]cc(F)c(=O)[nH]1` [5-Fluorouracil, 5-fluorouracil], in data set [8], the Km was determined as 2.5 ± 0.01 µM and the Vmax is 0.27 ± 0.02 pmol (10^7 cells)^−1s^−1. The “reduction of [3H]-5-FU transport in 5-FURes relative to wild-type” value in data set [10] (0.5 μM [3H]-5-FU, n = 3) is recorded as 76% ± 6. In addition, the Km in data set [10] ([3H]-permeant, strain 5-FURes) is 2.3 ± 0.4 µM. Moreover, the EC50 in data set [1] was 35.9 µM. Further, in data set [2], the EC50 amounted to 76.1 µM and the “RF, 5F-2′dURes” value amounted to 2.1. Also, the “effect on [3H]-thymidine transport (in words)” value in data set [11] is “little or no effect”. Also, in data set [3], the EC50 turned out to be 448 µM and the “RF, 5FOARes” value is 13. For the same molecule, in data set [4], the EC50 was found to be 4710 µM and the “RF, 5FURes” value was 131. Besides, the Ki in [5] is 3 ± 0.8 µM.

For the molecule `Nc1nc(=O)[nH]cc1F` [5-fluorocytosine], in data set [1], the “effect on bloodstream trypanosomes (in words)” value is given as “no effect up to at least 1 mM”.

Consider `Sc1ncccn1` [2-Mercaptopyrimidine], for which the “Ki, U1” value in data set [5] was “NE, 500”.
